Assay outcomes (PubChem BioAssay)
OPRM1-OPRD1 inv = inverse agonists of MOR-DOR heterodimerization, primary screen, cell-based, luminescence | Mu-type opioid receptor (Homo sapiens) + Delta-type opioid receptor (Homo sapiens), … | cell-based MOR-DOR heterodimer luminescence, inverse agonism | inhibition, % at 9.3 µM | 0.21% of 340,000 active; in the data active = inhibition above about 22%, passing the limit was not always enough;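 note: 0% = cells with DMSO and 100% = wells without cells with DMSO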
Arrestin-AP2 inh = inhibitors of beta-arrestin/AP2 binding, primary screen, biochemical, GPCR trafficking, flow cytometry; beta-arrestin 1 C-terminal peptide binding to AP2 beta2-adaptin appendage (human); inhibition, % at 10 µM; AID 504490, 2011; FITC-arrestin peptide / GST-AP2 beads; AP2 beta2 appendage carries R879A mutation; 0.31% of 340,000 active;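 active = inhibition above a set limit, near 3 SD of compounds lacking own fluorescence, cut at about 54% in these data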;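 note: plate controls were DMSO wells for no effect and 5 µM unlabelled arrestin peptide for full effect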
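System: GST-AP2 R879A glutathione beads. Medium: PBS with 0.05% Tween 20 and 0.1% BSA. Also added: FITC-arrestin peptide, 50 nM. Incubation: 12 min plus 1 h, RT. Measured by: high-throughput flow cytometry of beads, ex 488, em 535 nm. Evaluation: percent drop in bead-associated FITC signal.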
OPRM1-OPRD1 ag = agonists of OPRM1-OPRD1 heterodimerization, primary screen, cell-based, luminescence | 0.3% of 340,000 active | activation, % at 9.3 µM | Mu-type opioid receptor (Homo sapiens) + Delta-type opioid receptor (Homo sapiens), … | cells; in the data active = activation above about 18%;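 note: 0% = vehicle-treated cells and 100% = reference agonist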
HTR5A inv ctr = HTR5A inverse agonists in luminescence cell assay, primary screen, counter-screen for OPRM1-OPRD1 heterodimer inverse agonist project, full-deck HTS | 5-hydroxytryptamine receptor 5A (Homo sapiens), P47898 | HTR5A cell line, inverse agonism | inhibition, % at 9.3 µM | 0.083% of 340,000 active | AID 504634, 2011; in the data active = inhibition mostly above about 23%, no sharp cut-off; inactive = mostly below about 18%;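 note: 0% = cells with DMSO and 100% = no-cell wells with DMSO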
DAGLB inh = DAGLB lipase inhibitors, primary screen, biochemical, fluorescence, HTS. Diacylglycerol lipase-beta (Homo sapiens), Q8NCG7. HEK293T DAGLB membrane lysate, EnzChek fluorogenic substrate. inhibition, % at 5.17 µM. 0.059% of 340,000 active. AID 504411, 2011; in the data active = inhibition above about 34%;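 note: 0% = enzyme with vehicle and 100% = wells lacking enzyme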
Target sequence (Q8NCG7 whole entry, looked up): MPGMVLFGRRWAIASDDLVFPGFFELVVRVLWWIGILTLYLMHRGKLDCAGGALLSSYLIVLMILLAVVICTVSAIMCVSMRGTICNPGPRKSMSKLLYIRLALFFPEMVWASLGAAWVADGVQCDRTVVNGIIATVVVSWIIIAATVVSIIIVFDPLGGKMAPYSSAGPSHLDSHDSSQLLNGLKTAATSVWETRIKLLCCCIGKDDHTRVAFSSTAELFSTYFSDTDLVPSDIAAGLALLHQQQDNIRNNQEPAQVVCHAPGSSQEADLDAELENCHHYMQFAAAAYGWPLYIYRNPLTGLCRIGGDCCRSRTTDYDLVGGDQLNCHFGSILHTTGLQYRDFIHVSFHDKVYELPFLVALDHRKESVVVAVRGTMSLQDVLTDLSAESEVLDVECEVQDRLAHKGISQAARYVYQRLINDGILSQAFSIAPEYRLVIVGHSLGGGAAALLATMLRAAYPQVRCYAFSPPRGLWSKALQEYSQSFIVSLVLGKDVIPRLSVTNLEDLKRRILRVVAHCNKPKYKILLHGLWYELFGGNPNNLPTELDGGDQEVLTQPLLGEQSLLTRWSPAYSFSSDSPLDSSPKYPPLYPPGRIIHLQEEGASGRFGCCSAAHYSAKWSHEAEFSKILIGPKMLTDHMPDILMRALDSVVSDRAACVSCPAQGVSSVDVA
HTR5A ag = HTR5A agonists in luminescence cell assay, primary screen, counter-screen for OPRM1-OPRD1 heterodimer agonist project, full-deck HTS. cell-based. activation, % at 9.3 µM. 0.61% of 340,000 active; in the data active = activation mostly above about 9.5%, no sharp cut-off; inactive = mostly below about 7.6%;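 note: 0% = cells with vehicle only and 100% = reference agonist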
DAGLB confirm = DAGLB lipase inhibitors, retest, confirmation, biochemical, fluorescence, HEK293T membranes | shares compounds with DAGLB inh | 73% of 190 active | HEK293T DAGLB membrane lysate, EnzChek fluorogenic substrate | inhibition, % at 5.17 µM;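 active = mean inhibition over triplicate wells above a set limit taken from the primary lipase screen, cut at about 34% in these data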;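 note: 0% = DAGLB with DMSO and 100% = wells lacking DAGLB enzyme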
* = called active by the depositor. Compounds with a hit are over-represented: about 1.4% of the library has one in this group of screens.

Screening CCOc1ccccc1C(=O)Nc1cc(=O)n(C)c(=O)n1C returned OPRM1-OPRD1 inv 7, Arrestin-AP2 inh 4, OPRM1-OPRD1 ag -1, HTR5A inv ctr 8, DAGLB inh 0 and HTR5A ag -3.
`CCCCN1CC(C)(C)[C@H](CC(=O)NC)C1=O` gave DAGLB inh -1.
Screening O=[N+]([O-])c1cc(Cl)cc(/C=N/NC(=S)Nc2ccc(S(=O)(=O)N3CCOCC3)cc2)c1O returned OPRM1-OPRD1 inv 12, Arrestin-AP2 inh -4, OPRM1-OPRD1 ag -2, HTR5A inv ctr -5, DAGLB inh 61*, HTR5A ag -3 and DAGLB confirm 73*.
CC(O)(CC(=O)CC(=O)c1ccccc1)c1ccccc1 (stereo unspecified) was read as OPRM1-OPRD1 inv -18, Arrestin-AP2 inh 0, OPRM1-OPRD1 ag 4, HTR5A inv ctr 7, DAGLB inh -6 and HTR5A ag -2.
`CCN1C[C@@H]2[C@@H]3C(=O)N(C)C(=O)[C@@H]3[C@](Cc3ccccc3)(C1=O)N2C(=O)c1ccc(Cl)cc1` gave OPRM1-OPRD1 inv -1, Arrestin-AP2 inh 1, OPRM1-OPRD1 ag 0, HTR5A inv ctr -2, DAGLB inh -1 and HTR5A ag 1.
`O=C(/C(=N\Nc1ccc(Br)cc1)Sc1nnnn1-c1ccccc1)c1ccccc1` gave OPRM1-OPRD1 inv 4, Arrestin-AP2 inh 0, OPRM1-OPRD1 ag -1, HTR5A inv ctr 6, DAGLB inh 3 and HTR5A ag -2.
For Cc1cc(C)c(Nc2cc(S(=O)(=O)O)c(N)c3c2C(=O)c2ccccc2C3=O)c(C)c1 the results were OPRM1-OPRD1 inv 22, Arrestin-AP2 inh 12, OPRM1-OPRD1 ag -4, HTR5A inv ctr 35, DAGLB inh 80*, HTR5A ag -9 and DAGLB confirm 86*.
`COc1cc(/C=N/Nc2ccccc2[N+](=O)[O-])cc(OC)c1O` gave OPRM1-OPRD1 inv -19, Arrestin-AP2 inh 5, OPRM1-OPRD1 ag 4, HTR5A inv ctr -9, DAGLB inh 39*, HTR5A ag 3 and DAGLB confirm 49*.
Oc1ccccc1N=Nc1nc(-c2ccccc2)c(-c2ccccc2)[nH]1 was read as OPRM1-OPRD1 inv -13, Arrestin-AP2 inh 3, OPRM1-OPRD1 ag 2, HTR5A inv ctr 24, DAGLB inh 38*, HTR5A ag -13 and DAGLB confirm 52*.
`CCN(C(=O)c1cc2c(=O)[nH]c3ccc(C)cc3c2s1)c1ccc(F)cc1` gave OPRM1-OPRD1 inv -52, Arrestin-AP2 inh 12, OPRM1-OPRD1 ag 10, HTR5A inv ctr 6, DAGLB inh -3 and HTR5A ag 1.
O=S(=O)(N/N=C1/CCCc2ccccc21)c1ccc(Br)cc1 was read as OPRM1-OPRD1 inv -35, Arrestin-AP2 inh -4, OPRM1-OPRD1 ag 6, HTR5A inv ctr 8, DAGLB inh -5 and HTR5A ag 3.
For O=C1C(NS(=O)(=O)c2cccs2)=C(N2CCN(c3cccc(Cl)c3)CC2)C(=O)c2ccccc21 the results were OPRM1-OPRD1 inv -8, Arrestin-AP2 inh 1, OPRM1-OPRD1 ag 1, HTR5A inv ctr 15, DAGLB inh 41*, HTR5A ag -4 and DAGLB confirm 42*.
Screening COc1ccc(Cl)cc1NC(=O)COC(C)=O returned OPRM1-OPRD1 inv 6, Arrestin-AP2 inh -14, OPRM1-OPRD1 ag -1, HTR5A inv ctr -8, DAGLB inh 3 and HTR5A ag 3.
Screening Cc1ccccc1NC1=C(Cl)C(=O)OC1OC(=O)c1ccco1 (stereo unspecified) returned OPRM1-OPRD1 inv 7, Arrestin-AP2 inh 5, OPRM1-OPRD1 ag -1, HTR5A inv ctr 2, DAGLB inh 36*, HTR5A ag 0 and DAGLB confirm 31.
`COc1ccc2nc(-n3c(O)c(C4=c5ccccc5=NC4=O)[nH]c3=S)sc2c1` gave OPRM1-OPRD1 inv 21, Arrestin-AP2 inh 10, OPRM1-OPRD1 ag -4, HTR5A inv ctr -7, DAGLB inh 52*, HTR5A ag 1 and DAGLB confirm 80*.
For O=C(CSc1n[nH]c(-c2ccco2)n1)Nc1ccc(Br)cc1 the results were OPRM1-OPRD1 inv 17, Arrestin-AP2 inh 1, OPRM1-OPRD1 ag -3, HTR5A inv ctr 16, DAGLB inh 3 and HTR5A ag -4.
Screening CCc1ccc(NC(=S)Nc2ccc(S(=O)(=O)Nc3ncccn3)cc2)cc1 returned OPRM1-OPRD1 inv 5, Arrestin-AP2 inh 10, OPRM1-OPRD1 ag -1, HTR5A inv ctr 13, DAGLB inh 54*, HTR5A ag -3 and DAGLB confirm -1.
For CCCN1C(=O)/C(=C2/C=Cc3ccccc3N2CC)SC1=S the results were OPRM1-OPRD1 inv 23, Arrestin-AP2 inh 7, OPRM1-OPRD1 ag -4, HTR5A inv ctr 19, DAGLB inh 54*, HTR5A ag -8 and DAGLB confirm 73*.
Screening CCOc1cc(/C=C2\N=C(SCC)SC2=O)cc([N+](=O)[O-])c1OC(C)=O returned OPRM1-OPRD1 inv 21, Arrestin-AP2 inh -5, OPRM1-OPRD1 ag -4, HTR5A inv ctr 0, DAGLB inh 50*, HTR5A ag -4 and DAGLB confirm 37*.
`CCOc1ccc(Nc2nnc(SCc3nc4ccccc4c(=O)[nH]3)s2)cc1` gave OPRM1-OPRD1 inv -5, Arrestin-AP2 inh -23, OPRM1-OPRD1 ag 1, HTR5A inv ctr 17, DAGLB inh 60*, HTR5A ag 0 and DAGLB confirm 74*.
O=C(NC1CCC1)C1CCC(=O)N(Cc2ccc(Cl)cc2)C1 (stereo unspecified) was read as DAGLB inh -1.
`O=C(c1cc(O)c(O)c([N+](=O)[O-])c1)c1ccccc1F` gave OPRM1-OPRD1 inv 4, Arrestin-AP2 inh 1, OPRM1-OPRD1 ag -1, HTR5A inv ctr -2, DAGLB inh 38*, HTR5A ag 3 and DAGLB confirm 23.
For O=C(CC1CCCC1)N1CCN(S(=O)(=O)c2c(F)cccc2F)CC1 the results were DAGLB inh 3.
For CCCN(CC(=O)Nc1ccccc1C)C(=O)COc1c(C)cccc1C the results were OPRM1-OPRD1 inv -1, Arrestin-AP2 inh -4, OPRM1-OPRD1 ag 0, HTR5A inv ctr 17, DAGLB inh -2 and HTR5A ag -7.
For O=C(O)c1ccc(N=N/C(=N\Nc2ccc(C(=O)O)cc2)c2ccccc2)cc1 the results were OPRM1-OPRD1 inv 31*, Arrestin-AP2 inh 1, OPRM1-OPRD1 ag -5, HTR5A inv ctr 35*, DAGLB inh 39*, HTR5A ag -3 and DAGLB confirm 29.
